ChEMBL document CHEMBL1145518, “Potent immune-modulating and anticancer effects of NKT cell stimulatory glycolipids” (2007)
Activity calls are given as the source filed them. The rule behind the calls is not given here.

How the values were obtained:
[1] = Induction of IL8 secretion in human CD161+ CD3+ NKT cells at 10 ug/ml after 18 hrs relative to basal level; assay type: functional
Outline: (§1)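 Human Vα24i NKT cell lines were expanded for 10 days on irradiated (3,000 rad) autologous immature DCs with 10 units/ml IL-2. The cells (1 × 10^5) were cocultured with 5 × 10^4 irradiated immature CD14+ DCs plus glycolipid at 10 μg/ml. Supernatants were collected at 18 h and read on a 22-plex Luminex bead panel. Triplicates, mean ± SD.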

[2] = Induction of IL15 secretion in human CD161+ CD3+ NKT cells at 10 ug/ml after 18 hrs relative to basal level; assay type: functional; outline: as §1
Mus musculus [3] = assay: Increase in CD8/CD4 T cell ratio in BALB/c mouse at 2 ug, iv after 72 hrs by flow cytometry; assay type: functional, organism-based
Mus musculus [4] = assay: Induction of IL3 secretion in BALB/c mouse serum at 2 ug, iv after 2 hrs relative to control; assay type: functional
Outline: (§2)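 BALB/c mice received an i.v. injection of 100 μl of glycolipid diluted to 20 μg/ml in saline from DMSO stock, with 1% DMSO as vehicle. Serum cytokines/chemokines were measured at 2 and 18 h after injection.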

[5] = Induction of IL12p40 secretion in human CD161+ CD3+ NKT cells at 10 ug/ml after 18 hrs relative to basal level; assay type: functional; outline: as §1
Mus musculus [6] = assay: Induction of KC secretion in BALB/c mouse serum at 2 ug, iv after 2 hrs relative to control; assay type: functional; outline: as §2
Mus musculus [7] = assay: Induction of IL12p40 secretion in BALB/c mouse serum at 2 ug, iv after 18 hrs relative to control; assay type: functional; outline: as §2
Mus musculus [8] = assay: Induction of MCP1 secretion in BALB/c mouse serum at 2 ug, iv after 2 hrs relative to control; assay type: functional; outline: as §2
Mus musculus [9] = assay: Induction of IL1-beta secretion in BALB/c mouse serum at 2 ug, iv after 18 hrs relative to control; assay type: functional; outline: as §2
Mus musculus [10] = assay: Induction of GM-CSF secretion in BALB/c mouse serum at 2 ug, iv after 2 hrs relative to control; assay type: functional; outline: as §2
[11] = Induction of IL2 secretion in human CD161+ CD3+ NKT cells at 10 ug/ml after 18 hrs relative to basal level; assay type: functional; outline: as §1
[12] = Induction of IL12p70 secretion in human CD161+ CD3+ NKT cells at 10 ug/ml after 18 hrs relative to basal level; assay type: functional; outline: as §1
4T1 = assay: Antitumor activity in mouse 4T1 cells xenografted BALB/c mouse assessed as suppression of tumor growth at 2 ug, iv; assay type: functional, cell-based
Outline: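 BALB/c mice (n = 6) were inoculated s.c. with 4T1 breast cancer cells. From day 3 they were treated i.v. with glycolipid or vehicle twice weekly for 4 weeks. Tumor volume was recorded every 3 days for 1 month, and survival was monitored up to 54 days.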

Mus musculus [13] = assay: Induction of IL4 secretion in BALB/c mouse serum at 2 ug, iv after 2 hrs relative to control; assay type: functional; outline: as §2
Mus musculus [14] = assay: Induction of IL10 secretion in BALB/c mouse serum at 2 ug, iv after 18 hrs relative to control; assay type: functional; outline: as §2
Mus musculus [15] = assay: Induction of IL13 secretion in BALB/c mouse serum at 2 ug, iv after 2 hrs relative to control; assay type: functional; outline: as §2
TC1 = assay: Antitumor activity in TC1 cells xenografted C57BL/6 mouse assessed as suppression of tumor growth at 2 ug, iv; assay type: functional, cell-based
Outline: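 C57BL/6 mice (n = 5/group) were inoculated i.v. with TC-1 lung cancer cells. They were then treated i.v. with 2 μg glycolipid per mouse, or 100 μl of 1% DMSO, twice weekly for 4 weeks. Kaplan–Meier survival and body weight were followed, with tumor-free mice as an additional control.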

[16] = Induction of IL6 secretion in human CD161+ CD3+ NKT cells at 10 ug/ml after 18 hrs relative to basal level; assay type: functional; outline: as §1
[17] = Induction of IFN-gamma secretion in human CD161+ CD3+ NKT cells at 10 ug/ml after 18 hrs relative to basal level; assay type: functional; outline: as §1
[18] = Induction of MIPalpha secretion in human CD161+ CD3+ NKT cells at 10 ug/ml after 18 hrs relative to basal level; assay type: functional; outline: as §1
[19] = Induction of IL10 secretion in human CD161+ CD3+ NKT cells at 10 ug/ml after 18 hrs relative to basal level; assay type: functional; outline: as §1
[20] = Induction of MCP1 secretion in human CD161+ CD3+ NKT cells at 10 ug/ml after 18 hrs relative to basal level; assay type: functional; outline: as §1
Mus musculus [21] = assay: Induction of MIPbeta secretion in BALB/c mouse serum at 2 ug, iv after 2 hrs relative to control; assay type: functional; outline: as §2
[22] = Induction of GM-CSF secretion in human CD161+ CD3+ NKT cells at 10 ug/ml after 18 hrs relative to basal level; assay type: functional; outline: as §1
[23] = Induction of IL13 secretion in human CD161+ CD3+ NKT cells at 10 ug/ml after 18 hrs relative to basal level; assay type: functional; outline: as §1
Mus musculus [24] = assay: Induction of IL12p70 secretion in BALB/c mouse serum at 2 ug, iv after 18 hrs relative to control; assay type: functional; outline: as §2
[25] = Induction of TNFalpha secretion in human CD161+ CD3+ NKT cells at 10 ug/ml after 18 hrs relative to basal level; assay type: functional; outline: as §1
Mus musculus [26] = assay: Induction of IL2 secretion in BALB/c mouse serum at 2 ug, iv after 2 hrs relative to control; assay type: functional; outline: as §2
Mus musculus [27] = assay: Induction of IFN-gamma secretion in BALB/c mouse serum at 2 ug, iv after 18 hrs relative to control; assay type: functional; outline: as §2
Mus musculus [28] = assay: Induction of IL6 secretion in BALB/c mouse serum at 2 ug, iv after 2 hrs relative to control; assay type: functional; outline: as §2
Mus musculus [29] = assay: Induction of RANTES secretion in BALB/c mouse serum at 2 ug, iv after 2 hrs relative to control; assay type: functional; outline: as §2
Mus musculus [30] = assay: Induction of TNFalpha secretion in BALB/c mouse serum at 2 ug, iv after 18 hrs relative to control; assay type: functional; outline: as §2
[31] = Induction of IL3 secretion in human CD161+ CD3+ NKT cells at 10 ug/ml after 18 hrs relative to basal level; assay type: functional; outline: as §1
[32] = Induction of RANTES secretion in human CD161+ CD3+ NKT cells at 10 ug/ml after 18 hrs relative to basal level; assay type: functional; outline: as §1
[33] = Induction of IL4 secretion in human CD161+ CD3+ NKT cells at 10 ug/ml after 18 hrs relative to basal level; assay type: functional; outline: as §1
HeLa [34] = assay: Activation of TCR in human HeLa cells overexpressing CD1d assessed as increase in CREB phosphorylation; assay type: cell-based
Outline: (§3)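 Human HeLa, HeLa-CD1d or autologous immature DCs were loaded with glycolipid at 10 μg/ml, or DMSO, for 2 h. Then 3 × 10^5 naïve CD161+/CD3+ NKT cells were added; these were bead-isolated and kept in 100 units/ml IL-2. After 5–10 min the cells were washed and lysed at 4°C. Phospho-CD3ε, ERK1/2 (Thr-185/Tyr-187) and CREB (Ser-133) were read by Luminex bead assay as median fluorescence normalized to total protein, expressed as fold over 1% DMSO.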

HeLa [35] = assay: Activation of TCR in human HeLa cells overexpressing CD1d assessed as increase in CD3epsilon phosphorylation; assay type: cell-based; outline: as §3
dendritic [36] = assay: Activation of TCR in human immature dendritic cells assessed as increase in CREB phosphorylation; assay type: cell-based; outline: as §3
dendritic [37] = assay: Activation of TCR in human immature dendritic cells assessed as increase in ERK1/2 phosphorylation; assay type: cell-based; outline: as §3
HeLa [38] = assay: Activation of TCR in human HeLa cells overexpressing CD1d assessed as increase in ERK1/2 phosphorylation; assay type: cell-based; outline: as §3
dendritic [39] = assay: Activation of TCR in human immature dendritic cells assessed as increase in CD3epsilon phosphorylation; assay type: cell-based; outline: as §3

Row | SMILES | Activity [1] | Activity [2] | Activity [5] | Activity [11] | Activity [12] | Activity [16] | Activity [17] | Activity [18] | Activity [19] | Activity [20] | Activity [22] | Activity [23] | Activity [25] | Activity [31] | Activity [32] | Activity [33] | also measured
1 | CCCCCCCCCCCCCCCCCCCCCCCCCC(=O)N[C@@H](CO[C@H]1O[C@H](C(=O)O)[C@H](O)[C@H](O)[C@H]1O)[C@H](O)[C@H](O)CCCCCCCCCCCCCC | 1.4 | 1.7 | 1.8 | 2.3 | 2.7 | 1 | 3.4 | 3.3 | 0.7 | 1.2 | 2 | 1.1 | 1.7 | 1.3 | 1.6 | 1.5 | Activity (Mus musculus [3]): Active; Activity (Mus musculus [4]): 10.4; Activity (Mus musculus [6]): 16.1; Activity (Mus musculus [7]): 4.4; Activity (Mus musculus [8]): 8; Activity (Mus musculus [9]): 4.8; Activity (Mus musculus [10]): 37.6; Activity (4T1): Active; Activity (Mus musculus [13]): 21.2; Activity (Mus musculus [14]): 1.5; Activity (Mus musculus [15]): 1.7; Activity (TC1): Active; Activity (Mus musculus [21]): 1.8; Activity (Mus musculus [24]): 1.4; Activity (Mus musculus [26]): 21.5; Activity (Mus musculus [27]): 27.5; Activity (Mus musculus [28]): 4.9; Activity (Mus musculus [29]): 2.8; Activity (Mus musculus [30]): 8.7
2 | CCCCCCCCCCCCCCCCCCCCCCCCCC(=O)N[C@@H](CO[C@H]1O[C@H](CO)[C@H](O)[C@H](O)[C@H]1O)[C@H](O)[C@H](O)CCCCC | 1.6 | 2.1 | 1.4 | 1.5 | 1 | 1.8 | 1.9 | 2.7 | 1.5 | 1.3 | 4.7 | 1.8 | 2.2 | 1.4 | 1.8 | 2.7 | Activity (HeLa [34]): 20; Activity (HeLa [35]): 5.9; Activity (dendritic [36]): 49; Activity (dendritic [37]): 18.6; Activity (HeLa [38]): 3.3; Activity (dendritic [39]): 12
